# Sampled rows, rich in hits. Any-hit rate of the full collection: about 1.5%.
# DAGLB inhibitor: blocks human DAGLB lipase activity | HEK293T DAGLB membrane lysate, EnzChek fluorogenic substrate | inhibition, % at 5.17 µM | hit rate 0.059% among 340,000 | Q8NCG7; in the data active = inhibition above about 34%;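 also: 0% = enzyme with vehicle and 100% = wells lacking enzyme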
# HTRA1 inhibitor: blocks human HTRA1 serine peptidase; Q92743; recombinant HTRA1, FP-rhodamine activity-based probe, fluorescence polarization; inhibition, % at 5.96 µM; hit rate 0.5% among 340,000; in the data active = inhibition above about 36%;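 also: 0% = enzyme with DMSO and 100% = wells lacking enzyme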
# Target sequence (Q92743 whole entry, looked up): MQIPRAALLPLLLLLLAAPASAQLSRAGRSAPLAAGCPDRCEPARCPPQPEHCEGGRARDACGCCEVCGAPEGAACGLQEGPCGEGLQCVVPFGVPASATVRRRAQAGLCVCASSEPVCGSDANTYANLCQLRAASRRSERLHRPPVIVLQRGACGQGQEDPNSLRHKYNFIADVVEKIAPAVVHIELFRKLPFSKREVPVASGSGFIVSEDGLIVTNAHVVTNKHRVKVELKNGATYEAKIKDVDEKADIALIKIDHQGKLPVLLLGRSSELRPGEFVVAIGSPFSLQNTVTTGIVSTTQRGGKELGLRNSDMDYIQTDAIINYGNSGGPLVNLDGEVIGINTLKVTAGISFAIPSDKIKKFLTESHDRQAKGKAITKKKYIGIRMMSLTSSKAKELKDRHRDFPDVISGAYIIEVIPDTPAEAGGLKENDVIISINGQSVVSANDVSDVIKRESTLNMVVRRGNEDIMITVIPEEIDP
# TCR CD3 inh: human TCR-CD3 binding inhibition; inhibition, % at 9.4 µM; hit rate 0.37% among 360,000; TAMRA-labeled TCR probe fluorescence, biochemical; in the data active = inhibition above about 19%;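 also: recombinant mutant TCR 2C K166C tagged with TAMRA read by polarization; 0% = receptor in buffer alone and 100% = receptor with positive control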
# ABHD4 inh: inhibits mouse alpha/beta hydrolase domain 4; hit rate 0.54% among 370,000; Q8VD66; purified mABHD4, FP-Rh probe fluorescence polarization; inhibition, % at 8.92 µM;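 active = inhibition exceeding the mean over every tested compound plus 3 SD, cut at about 30% in these data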;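 also: 0% = plate median of compound wells and 100% = S159A mutant with DMSO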
#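 Assay system: Wild-type mouse ABHD4 protein | Medium: HEPES pH 7.0 buffer, 150 mM NaCl, 0.01% Pluronic F-127 | Incubation: Enzyme–compound pre-incubation 45 min, then probe 60 min, both 25 °C | Technique: Fluorescence polarization with parallel and perpendicular emission, 525/598 nm | Evaluation: % inhibition of FP-Rh probe binding versus controls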
# SIAE primary: human SIAE inhibition, primary screen; Q9HAT2; SIAE FP-Rh probe binding, fluorescence polarization; inhibition, % at 9.66 µM; hit rate 0.69% among 370,000;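 active = inhibition above a cutoff: mean of compounds within the control limits plus 3 SD of those, cut at about 17% in these data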;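 also: 0% = plate median of compound wells and 100% = probe without SIAE protein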
# SIAE inh conf: human SIAE inhibition, confirmation | shares compounds with SIAE primary | SIAE FP-Rh activity-based probe, fluorescence polarization | inhibition, % at 9.66 µM | hit rate 13% among 2,300;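 active = mean inhibition of the replicates above the hit cutoff set in the primary screen, cut at about 17% in these data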;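 also: 0% = SIAE with DMSO and probe and 100% = probe without SIAE; inhibitors lower polarization as more probe stays unbound to SIAE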
# * = called active by the depositor; / = no result given.
SMILES,DAGLB inhibitor,HTRA1 inhibitor,TCR CD3 inh,ABHD4 inh,SIAE primary,SIAE inh conf
Cc1cc(C)cc(N2C(=O)C3C4C=CC(C4)C3C2=O)c1 (configuration not stated),0,-2,2,2,19*,-1
CC(OC(=O)/C=C/c1cccc(Cl)c1)C(=O)NC1CCCCC1C (configuration not stated),-1,4,6,3,17*,-1
COCCCNC(=O)C[C@H]1C[C@@]2(C(=O)OC)C(=C[C@H](C3CCCC3)O[C@@H]2C)N(Cc2ccc(Cl)cc2Cl)C1=O,/,/,/,-1,4,/
CCNc1nc(NCC)nc(N/N=C/c2ccc(N(C)C)cc2)n1,1,9,-7,4,1,/
COc1ccc(CN(C)C(=O)[C@@H](Cc2ccccc2)NC(=O)[C@H]2O[C@@H](n3ccc(N)nc3=O)[C@H](O)[C@@H]2O)cc1OC,/,/,-5,-2,48*,53*
CC[n+]1ccc(C[n+]2ccccc2)c2ccccc21,0,-4,-2,6,20*,22*
O=S1(=O)c2ccc(N3CCSCC3)cc2Oc2ccccc2CN1Cc1cn(Cc2ccccc2C(F)(F)F)nn1,/,/,/,-4,-4,/
CCc1ccccc1N(CC(=O)N1CCCCC1)S(=O)(=O)c1ccccc1,-2,-10,5,-3,7,/
C=CCc1cccc(CNc2nc3ccccc3n2CCC)c1O,-2,-2,-3,-4,19*,11
CN1CCN(c2ccc(C(=O)c3ccccc3)cc2[N+](=O)[O-])CC1,2,0,9,1,4,/
O=S1(=O)CCSC[C@@H](CN2CCCC2)N1,/,/,-1,-2,0,/
COc1ccc(C2O[C@@H](C)[C@@H]3C(=O)N4CCc5c([nH]c6ccccc56)[C@@H]4C[C@@H]3N2C)cc1 (some centres not stated),/,/,4,5,8,/
O=[N+]([O-])c1ccc(N/N=C/c2cccc(O)c2)cc1,3,-2,-3,15,20*,-2
CCCCCCC12Cc3cc(OC)c(OC)cc3C(O1)c1c(cc(C)oc1=O)O2 (configuration not stated),/,/,0,17,2,/
Cc1[nH]c2ccccc2c1/C=N/Nc1nc2ccccc2[nH]1,/,/,-1,24,32*,37*
CN(c1ccccc1)S(=O)(=O)c1ccc2c(c1)oc(=O)n2C,0,-4,0,4,-6,/
CC1CCc2onc(C(=O)NCc3ccco3)c2C1 (configuration not stated),0,5,7,3,21*,3
O=C(Nc1ccc(OC(=O)c2ccco2)cc1)c1ccco1,2,-4,-1,-4,-7,/
O=C(CSc1nnc(-c2ccco2)n1-c1ccc(Cl)cc1)Nc1cccc2ccccc12,/,/,/,-8,-6,/
Cc1cc(N2CCN(Cc3ccccc3)CC2)n2nc(C)nc2n1,/,/,/,4,1,/
Cc1cc(C)nc(SCc2ccc(C(=O)N/N=C/c3cccc(O)c3O)cc2)n1,11,5,12,17,43*,-16
COC(=O)Cc1c(O)ccn(CCc2c[nH]c3ccccc23)c1=O,-2,5,6,2,0,/
CC1(C)C/C(=N\NC(=S)Nc2ccccc2F)c2cc(O)ccc2O1,4,16,1,21,37*,38*
O=C(O)CC(C(=O)O)c1ccc(OCCCCOc2ccc(C(CC(=O)O)C(=O)O)cc2)cc1 (configuration not stated),0,1,15,1,19*,1
Cc1ccc2[nH]c(O)c(N=NC(N)=S)c2c1,2,-3,1,1,6,/
SMILES,DAGLB inhibitor,HTRA1 inhibitor,TCR CD3 inh,ABHD4 inh,SIAE primary,SIAE inh conf
COc1cccc2c1[C@H](/C=C/c1ccccc1)[C@@H]([C@H](O)CO)OC2,/,/,/,-4,-2,/
Cc1ccc(S(=O)(=O)N2O[C@@H](c3ccccc3)C[C@H]2CON2C(C)(C)CCCC2(C)C)cc1,/,/,/,-7,-11,/
C/C(Cn1cnc([N+](=O)[O-])n1)=N\NC(=O)c1ccccc1O,-3,5,3,8,15,/
N#Cc1cccc(NC(=O)c2cc(C3CCCCN3C(=O)CCCc3ccccc3)on2)c1 (configuration not stated),/,/,1,1,-29,/
CCOC(=O)C1=C(c2ccccc2)NC(=O)NC1c1ccc(O)c(OCC)c1 (configuration not stated),-2,8,3,3,19*,-1
C[C@H]1COc2cccc(NCCO)c2S(=O)(=O)N1,/,/,3,2,0,/
CC(C)NC(=O)Cn1c(SCC(=O)N2CCCc3ccccc32)nc2ccccc21,0,-3,5,5,18*,0
O=C(N=Nc1c(O)[nH]c2ccc([N+](=O)[O-])cc12)c1ccccc1Cl,5,-4,2,7,-2,/
CN1C(=O)[C@@]2(O[C@H]3[C@H]4C=C[C@@H]([C@H]5C(=O)N(Cc6ccccc6)C(=O)[C@@H]45)N3C3=C2C(=O)CC3)c2ccccc21,/,/,-8,-8,0,/
O=C1CS/C(=C/C(=O)c2ccccc2)N1,-2,3,-3,1,-9,/
C[C@@H]1ON(C)[C@H]2C[C@H]3c4[nH]c5cccc(-c6cccc(F)c6)c5c4CCN3C(=O)[C@@H]12,/,/,5,4,10,/
CCCC[C@H]1C2CC(OC(=O)Nc3ccc(C#N)cc3)C(C2)[C@H]2CCCCN21 (some centres not stated),/,/,/,-3,0,/
S=C(NCCCc1cnc[nH]1)NCCCN(Cc1ccc(Cl)cc1)c1ccc(Br)cn1,/,/,-3,9,17*,27*
COc1ccc(C(=O)N(c2ccc(C)cc2)C2C=CS(=O)(=O)C2)cc1OC (configuration not stated),0,4,4,-6,20*,-5
NC(=O)C1CCN(C2=C(NS(=O)(=O)c3ccc(Br)cc3)C(=O)c3ccccc3C2=O)CC1,24,7,-1,6,6,/
COc1cc(NC(=O)[C@@H](Cc2ccccc2)NC(=O)[C@H]2O[C@@H](n3ccc(N)nc3=O)[C@H](O)[C@@H]2O)cc(OC)c1OC,/,/,3,-1,45*,46*
CC[C@]12c3[nH]c4cc(-c5ccco5)ccc4c3CCN1C(=O)[C@@H](CC(=O)NCC13CC4CC(CC(C4)C1)C3)C[C@@H]2C(=O)N1CCN(C(=O)c2ccco2)CC1,9,-9,-7,22,18*,0
Cc1nn(Cc2ccc(Cl)cc2Cl)c(C)c1NC(=O)c1nc2n(n1)C(C(F)F)CC(C)N2 (configuration not stated),0,0,-5,6,31*,2
Cc1nc(N2CCN(Cc3nc4ccccc4[nH]3)CC2)c2oc3ccccc3c2n1,-2,-13,-2,-9,-2,/
NS(=O)(=O)c1ccc(NCc2c(F)cccc2Cl)cc1,0,4,1,-5,14,/
Cc1cccc(/C=C/C(=O)c2ccc(NC3=NCCCS3)cc2)c1,5,-38,-3,-5,53*,2
O=C1CC(c2ccco2)CC(O)=C1C=Nc1ccccc1-c1ccccc1 (configuration not stated),-11,-7,-2,0,27*,0

# Bioassay records from PubChem.
